Compound activity deposited in PubChem BioAssay by several laboratories.
Compounds with a hit are over-represented: about 4.1% of the library has one in this group of screens.
KCNQ1 block = inhibitors of human KCNQ1 channel, primary screen, cell-based, thallium flux, high-throughput; Potassium voltage-gated channel subfamily KQT member 1 (Homo sapiens), P51787; CHO-K1 KCNQ1, FluxOR thallium flux fluorescence; active compounds read high; B-score at 10 µM; 310,000 compounds, 1.3% hits;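 active = compounds whose thallium flux B-score, printed positive for inhibition, exceeds three library SD while starting fluorescence stays within three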;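 note: channel opened by potassium depolarization with thallium stimulus after 20 min compound exposure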
KCNQ1 act = potentiators or activators of KCNQ1 channel, primary screen, cell-based, thallium flux, high-throughput. CHO-K1 KCNQ1, thallium flux FluxOR fluorescence; active compounds read high. B-score at 10 µM. 310,000 compounds, 0.35% hits. AID 2648, 2010;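 active = fluorescence ratio B-score, a plate-corrected score, at least three library SD, with initial intensity B-score within 5 SD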
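Assay system: CHO-K1 cells stably expressing KCNQ1; Medium: assay buffer with matched DMSO; Also added: K+/Tl+ depolarizing stimulus; Dosing: single dose; Timing: dye 90 min, compound 20 min, room temperature; Measured by: kinetic FluxOR thallium fluorescence, 10-s 1-Hz baseline, 110-s post-stimulus read; Read-out: peak-minus-minimum fluorescence over initial fluorescence, negative-control normalized, B-scored.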
KCNK3 inh = human KCNK3 channel inhibitors, primary screen, CHO cells, FluxOR thallium flux, B-score. FluxOR fluorescence; active compounds read low. B-score at 10 µM. 340,000 compounds, 0.84% hits. AID 602410, 2012;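 active = B-score under library mean minus 4 SD, starting fluorescence ratio at most library mean plus 5 SD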;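 note: more negative B-score means stronger inhibition of thallium flux through KCNK3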
KCNK9 inh = KCNK9 potassium channel inhibitors, primary screen, HEK293 cells, thallium flux. 310,000 compounds, 1.2% hits. B-score at 10 µM. FluxOR thallium flux fluorescence; active compounds read low;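 active = ratio B-score over 3 SD below the library mean, with starting fluorescence within 5 SD of its mean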;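 note: negative B-score means less thallium flux so channel inhibition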
hERG rescue = hERG rescue from dofetilide block, primary screen, cell-based, CHO-hERG, FluxOR thallium flux, dofetilide IC70; Voltage-gated inwardly rectifying potassium channel KCNH2 (Homo sapiens), Q12809; dofetilide IC70 present; activation (rescue from dofetilide block), less the hit threshold, % at 10 µM; 310,000 compounds, 0.51% hits;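 active = activation above the mean of controls blocked by dofetilide plus 5 SD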;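 note: thallium influx through hERG after potassium depolarization seen as dye fluorescence rise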
KCC2 mod = KCC2 cotransporter modulators, thallium flux, primary screen, cell-based, HEK293 KCC2, FluoZin-2 fluorescence, MLSMR; Solute carrier family 12 member 5 (Homo sapiens), Q9H2X9; KCC2 cells, thallium flux FluoZin-2 fluorescence; 190,000 compounds, 2.2% hits; B-score of Tl+ flux slope (higher = more flux/activation; lower = inhibition) at 10 µM;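 active = thallium flux slope and its plate-corrected score both differing from the plate sample mean at a set confidence after two filtering rounds, in either direction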;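 note: slope of fluorescence scaled to starting intensity during 10 to 20 s after thallium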
KCNK9 block conf = KCNK9 potassium channel inhibitors, confirmation, HEK293 cells, thallium flux, duplicate; shares compounds with KCNK9 inh; FluxOR thallium flux fluorescence; inhibition, % at 10 µM; 4,900 compounds, 43% hits; AID 492992, 2010;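 active = thallium signal inhibited by more than 5 SD of the compound-free buffer control wells, on both duplicate plates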
Kir21 sel = mouse Kir2.1 channel inhibition, confirmation, selectivity assay for KCNK9 modulator project, cell-based, HEK293, thallium flux; shares compounds with KCNK9 inh; Kir2.1 cells, FluxOR thallium flux fluorescence; inhibition, % at 10 µM; 4,900 compounds, 4% hits;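 active = thallium signal drop more than 5 SD beyond the mean of the no-compound control wells, seen in both duplicate plates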;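 note: signal is fluorescence rise after thallium addition divided by baseline fluorescence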
Target sequence (P35561 whole entry, looked up): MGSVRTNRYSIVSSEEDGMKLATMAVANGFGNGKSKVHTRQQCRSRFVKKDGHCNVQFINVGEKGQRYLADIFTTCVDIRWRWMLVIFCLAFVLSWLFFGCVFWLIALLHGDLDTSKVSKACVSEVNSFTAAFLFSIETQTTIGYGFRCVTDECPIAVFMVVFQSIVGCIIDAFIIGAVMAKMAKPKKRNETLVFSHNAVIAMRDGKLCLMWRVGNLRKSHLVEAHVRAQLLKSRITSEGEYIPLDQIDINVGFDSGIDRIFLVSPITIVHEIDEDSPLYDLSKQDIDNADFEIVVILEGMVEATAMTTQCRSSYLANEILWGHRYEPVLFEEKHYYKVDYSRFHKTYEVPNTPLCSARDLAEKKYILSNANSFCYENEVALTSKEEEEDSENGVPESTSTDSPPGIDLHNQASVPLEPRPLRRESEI
HEK293 Tl ctr = thallium flux in non-induced HEK293 cells, confirmation, counter-screen for KCNK9 inhibitor project, cell-based, second counter screen, non-induced KCNK9-HEK293 | inhibition, % at 10 µM | 4,900 compounds, 40% hits | shares compounds with KCNK9 inh | FluxOR thallium flux;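 active = thallium signal drop beyond 5 SD of the untreated control mean, on both duplicate plates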
Numbers stand for hits; 0 = inactive; - = not tested or not shown.

SMILES	KCNQ1 block	KCNQ1 act	KCNK3 inh	KCNK9 inh	hERG rescue	KCC2 mod	KCNK9 block conf	Kir21 sel	HEK293 Tl ctr
Cc1cccc(N2C(=O)CC(N3CCC(c4nc5ccccc5[nH]4)CC3)C2=O)c1 (stereo not drawn)	0	0	0	0	0	-	-	-	-
COc1cc(NS(=O)(=O)c2ccc(N/C=C(\C#N)c3nc4cc(Cl)ccc4o3)cc2)nc(OC)n1	0	0	0	0	0	0	0	0	0
O=C(c1cc(COc2ccc(F)cc2Cl)on1)N1CCCCCC1	0	0	0	0	0	-	-	-	-
CCOc1cc(C2C(C#N)=C(N)Oc3n[nH]c(C)c32)ccc1OCCN1CCOCC1 (stereo not drawn)	0	0	0	0	0	0	-	-	-
O=C(CSc1nnc(-c2ccccc2Cl)n1Cc1ccco1)Nc1ccc2c(c1)OCCO2	0	0	0	0	0	0	-	-	-
CN1CCN(c2ncnc3scc(-c4ccccc4Cl)c23)CC1	0	0	0	0	0	-	-	-	-
CCOC(=O)c1c(O)c2ccccc2n(CC)c1=O	0	0	0	0	0	0	-	-	-
CCn1c2ccccc2c2cc(NC(=O)c3cccc(OC)c3)ccc21	0	0	0	-12	0	-	43%	0	36%
CC(=O)NC(=S)Nc1ccc2oc(-c3cc(F)c(F)cc3Cl)nc2c1	0	0	0	0	0	0	-	-	-
Cc1cc(/C=N/NC(=O)c2c(Br)cnn2C)c(C)n1-c1cccc(Br)c1	0	0	0	-12	0	0	54%	0	29%
COc1ccc(S(=O)(=O)N/N=C\c2ccccc2F)cc1	0	0	0	0	0	-	-	-	-
CCC(C)NC(=O)CN1C(=O)NC2(CCOc3ccccc32)C1=O (stereo not drawn)	0	0	0	0	0	-	-	-	-
NS(=O)(=O)c1ccc(CNC(=O)CCC2CCCCC2)cc1	0	0	0	0	0	0	-	-	-
CCC(C)(C)n1nnnc1C(C(C)C)N(Cc1ccco1)Cc1cc2cc3c(cc2[nH]c1=O)OCO3 (stereo not drawn)	0	0	0	-10	0	-	42%	0	42%
Cc1c(/C=C/C(=O)c2ccc(O)cc2)cnn1C	0	0	0	0	0	0	-	-	-
CCOc1ccc(OCC)c(NC(=O)CN2CCN(c3cccc(C)c3)CC2)c1	0	0	0	0	0	0	-	-	-
COc1cccc(C(=O)C2CCCN(Cc3cccc(-n4nc(C)cc4C)c3)C2)c1 (stereo not drawn)	0	0	0	0	0	0	0	0	0
CC(C)CCNC(=O)C12CN(Cc3ccccc3)CC1C(c1ccc([N+](=O)[O-])cc1)=NO2 (stereo not drawn)	0	0	0	0	0	0	-	-	-
COc1c(Cl)cc(Cl)cc1C(=O)n1nc(C)cc1C	0	0	0	0	0	0	0	0	0
COc1cc(C(C)=O)ccc1OCC(=O)Nc1ccccc1N1CCCCC1	0	0	0	0	0	-	-	-	-
N#Cc1c(SCc2ccc(Cl)cc2)sc(C(=O)c2ccccc2)c1N	0	0	0	-11.2	0	0	25.5%	0	33.5%
CN(C)S(=O)(=O)c1ccc(C(=O)Nc2nnc(-c3ccc4c(c3)CCCC4)o2)cc1	0	0	0	0	0	8.1	0	0	0
Clc1ccccc1OCCn1cnc2ccccc21	0	0	0	0	0	0	-	-	-
O=c1cc(/C=C/c2ccccc2)oc2c1ccc1ccccc12	0	0	0	-8.3	0	0	0	0	0
COc1ccc(OC)c(NC(=O)C2COc3ccccc3O2)c1 (stereo not drawn)	0	0	0	0	0	0	-	-	-
SMILES	KCNQ1 block	KCNQ1 act	KCNK3 inh	KCNK9 inh	hERG rescue	KCC2 mod	KCNK9 block conf	Kir21 sel	HEK293 Tl ctr
COC(=O)c1cn(C(=O)c2ccc(C)cc2C)c2ccccc12	0	0	0	0	0	0	0	0	32%
CCOC(=O)c1c(C)c(C(=O)N2CCc3ccccc3C2)c(C)n1CC	0	0	0	0	0	-4.6	0	0	0
CCOC(=O)[C@@H]1[C@H]2COc3ccc(Br)cc3[C@@H]2N2C(=O)N(c3ccccc3)C(=O)[C@@]12C	0	0	0	-9	0	-	52%	0	30%
COc1cccc(CN(CC(=O)NCc2ccc(F)cc2)C(=O)c2ccco2)c1	0	0	0	0	0	-	-	-	-
CCCCn1c(=O)[nH]c2nc3cc(N)ccc3nc2c1=O	-	-	0	-	-	0	-	-	-
COC(=O)C(CCSC)NS(=O)(=O)c1ccc(Cl)cc1 (stereo not drawn)	0	0	0	0	0	0	-	-	-
O=C(Nc1cccc(Cl)c1)Nc1cccc(C(=O)O)c1	0	0	0	0	0	0	-	-	-
O=C(CSc1c2c(nc3ccc(Cl)cc13)CCCC2)NCCCN1CCOCC1	0	0	0	0	0	0	-	-	-
CCc1ccc(CN2CCCC(C(=O)Nc3ccccc3-c3ccc(OC)cc3)C2)o1 (stereo not drawn)	0	0	0	-8.7	0	-	0	0	28%
COc1cccc(CC(NC(C)=O)C(=O)NC2CCN(C(=O)C3CC3)CC2)c1OC (stereo not drawn)	0	0	0	0	0	0	-	-	-
CC(=O)c1ccc(N=Nc2ccc(C)cc2)cc1	0	0	0	0	0	0	-	-	-
Cc1ccc(C(C(=O)NCc2ccc(F)cc2)N(CCCO)C(=O)C2COc3ccccc3O2)o1 (stereo not drawn)	0	0	0	0	0	0	-	-	-
